Test [1] is described as follows: Cytotoxicity against COX-2 positive human HCA-7 cells assessed as growth inhibition by CellTiter-96 AQueous assay. The format is functional, cell-based.
For test [2], the target named is T1, Prostaglandin G/H synthase 1 (Ovis aries, UniProt P05979).
T1 sequence (P05979 whole entry): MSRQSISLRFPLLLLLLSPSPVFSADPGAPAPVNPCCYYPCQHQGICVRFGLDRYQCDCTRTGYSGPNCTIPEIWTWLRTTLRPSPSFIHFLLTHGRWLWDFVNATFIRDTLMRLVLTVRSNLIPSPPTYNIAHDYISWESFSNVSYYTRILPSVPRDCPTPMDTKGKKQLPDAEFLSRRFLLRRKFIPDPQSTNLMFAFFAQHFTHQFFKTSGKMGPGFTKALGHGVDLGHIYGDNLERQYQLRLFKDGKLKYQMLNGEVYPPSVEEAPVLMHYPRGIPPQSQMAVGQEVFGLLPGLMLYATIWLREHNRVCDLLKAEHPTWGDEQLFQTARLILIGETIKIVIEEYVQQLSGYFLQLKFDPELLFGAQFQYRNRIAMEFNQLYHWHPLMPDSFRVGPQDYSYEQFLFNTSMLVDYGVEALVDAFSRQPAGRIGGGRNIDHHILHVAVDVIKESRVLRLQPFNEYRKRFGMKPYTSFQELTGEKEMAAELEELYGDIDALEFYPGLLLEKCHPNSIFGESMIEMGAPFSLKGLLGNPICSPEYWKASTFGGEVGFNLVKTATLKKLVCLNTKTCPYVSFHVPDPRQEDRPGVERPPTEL
Kind of test: Inhibition of ram seminal vesicle COX-1 assessed as conversion of arachidonic acid to PGH2. Put shortly:
(§1)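 Assays used enzyme immobilized in ELISA plates, with activity read by ELISA. IC50 values are given in µM.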

A short description of test [3]: Downregulation of hyaluronan-induced CD44v6 protein expression in human HCA-7 cells transfected with Has2cDNA at 5 uM after 24 hrs by Western blotting analysis. It is filed as functional, cell-based. The essentials: (§2)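 HCA7 cells were transiently transfected with Has2 cDNA, grown 72 h, then treated for 24 h. Western blots were probed for CD44v6, COX-1, COX-2 and 5-LOX, with longer exposures used to show COX-2 and 5-LOX. The same blot was reprobed for β-tubulin as a loading control.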
(In western blotting, separated proteins are transferred to a membrane and probed.)

The nature of test [4]: Ratio of IC50 for COX-2 positive human HCA-7 cells to IC50 for COX-2 positive human HCA-7 cells transfected with CD44v6shRNA. It is filed as functional.
Test [5] concerns the target T2, Prostaglandin G/H synthase 2 (Homo sapiens, UniProt P35354).
T2 sequence (P35354 whole entry): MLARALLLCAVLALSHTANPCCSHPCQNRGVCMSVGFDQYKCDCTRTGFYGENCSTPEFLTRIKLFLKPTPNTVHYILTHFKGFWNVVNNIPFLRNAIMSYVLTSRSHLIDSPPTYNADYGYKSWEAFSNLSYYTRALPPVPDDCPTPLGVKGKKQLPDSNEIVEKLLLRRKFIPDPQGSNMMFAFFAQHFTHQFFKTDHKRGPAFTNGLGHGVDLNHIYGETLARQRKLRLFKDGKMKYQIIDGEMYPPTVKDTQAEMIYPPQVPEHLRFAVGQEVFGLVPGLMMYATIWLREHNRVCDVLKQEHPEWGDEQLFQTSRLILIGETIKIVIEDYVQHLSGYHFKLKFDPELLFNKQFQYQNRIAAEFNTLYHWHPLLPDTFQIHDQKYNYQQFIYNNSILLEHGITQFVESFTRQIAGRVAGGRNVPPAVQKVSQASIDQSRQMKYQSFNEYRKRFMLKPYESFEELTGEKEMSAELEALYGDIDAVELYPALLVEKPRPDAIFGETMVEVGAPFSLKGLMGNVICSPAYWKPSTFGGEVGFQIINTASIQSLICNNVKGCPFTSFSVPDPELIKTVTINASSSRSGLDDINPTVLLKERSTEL
As to the kind of experiment: Inhibition of COX-2 (unknown origin) by ELISA.

In test [6] the target is T3, Polyunsaturated fatty acid 5-lipoxygenase (Homo sapiens, UniProt P09917).
T3 sequence (P09917 whole entry): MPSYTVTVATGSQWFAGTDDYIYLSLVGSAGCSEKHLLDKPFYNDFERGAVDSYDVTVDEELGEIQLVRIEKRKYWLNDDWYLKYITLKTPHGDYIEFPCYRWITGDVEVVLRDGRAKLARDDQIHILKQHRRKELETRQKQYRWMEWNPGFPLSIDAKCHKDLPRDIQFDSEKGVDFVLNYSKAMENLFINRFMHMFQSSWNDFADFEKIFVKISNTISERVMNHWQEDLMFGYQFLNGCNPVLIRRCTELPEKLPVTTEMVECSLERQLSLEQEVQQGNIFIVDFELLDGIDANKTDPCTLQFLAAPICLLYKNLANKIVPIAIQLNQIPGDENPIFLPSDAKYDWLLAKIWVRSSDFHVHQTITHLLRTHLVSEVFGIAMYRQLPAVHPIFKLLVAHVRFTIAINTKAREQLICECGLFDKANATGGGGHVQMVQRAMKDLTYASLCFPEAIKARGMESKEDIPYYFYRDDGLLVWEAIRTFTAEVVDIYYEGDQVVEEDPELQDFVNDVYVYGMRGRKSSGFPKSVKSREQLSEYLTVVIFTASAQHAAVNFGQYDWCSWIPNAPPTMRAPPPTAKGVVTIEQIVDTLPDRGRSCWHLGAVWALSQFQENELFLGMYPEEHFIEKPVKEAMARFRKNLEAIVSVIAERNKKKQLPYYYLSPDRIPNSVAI
Kind of test: Inhibition of 5-LOX (unknown origin) by ELISA. Put shortly: as §1
On the technique in general: An ELISA detects its analyte on a solid surface through an enzyme-linked reagent.

The nature of test [7]: Cytotoxicity against COX-2 positive mouse APC10.1 cells overexpressing HAS-2 assessed as growth inhibition by CellTiter-96 AQueous assay. It is filed as functional, cell-based.
Test [8] relates to HT-29. Kind of test: Ratio of IC50 for COX-2 positive human HT-29 cells to IC50 for COX-2 positive human HT-29 cells transfected with CD44v6shRNA. The format is functional.
Test [9] concerns HCA-7. As to the kind of experiment: Inhibition of hyaluronan-induced CD44v6 in human HCA-7 cells transfected with Has2cDNA assessed as downregulation of 5-LOX protein expression at 5 uM after 24 hrs by Western blotting analysis. The format is cell-based. The essentials: as §2
For test [10], the system named is HCA-7. Kind of test: Inhibition of hyaluronan-induced CD44v6 in human HCA-7 cells transfected with Has2cDNA assessed as downregulation of COX-1 protein expression at 5 uM after 24 hrs by Western blotting analysis. It is filed as cell-based. Put shortly: as §2
Test [11] is described as follows: Ratio of IC50 for COX-2 positive mouse APC10.1 cells overexpressing HAS-2 to IC50 for COX-2 positive mouse APC10.1 cells transfected with CD44v6shRNA overexpressing HAS-2. It is filed as functional.
Test [12] deals with HCA-7. As to the kind of experiment: Inhibition of hyaluronan-induced CD44v6 in human HCA-7 cells transfected with Has2cDNA assessed as downregulation of COX-2 protein expression at 5 uM after 24 hrs by Western blotting analysis. The format is cell-based. Put shortly: as §2
For test [13], the system named is HT-29. As to the kind of experiment: Cytotoxicity against COX-2 positive human HT-29 cells transfected with CD44v6shRNA assessed as growth inhibition after 48 hrs by MTT assay. It is filed as functional, cell-based. The settings on record: HT-29, 48 h. (In general: Formazan colour is commonly taken as a measure of viable cells.)
In test [14] the test system is HT-29. As to the kind of experiment: Cytotoxicity against COX-2 positive human HT-29 cells assessed as growth inhibition by CellTiter-96 AQueous assay. It is filed as functional, cell-based.
A further test has as its system SW480. As to the kind of experiment: Cytotoxicity against COX-2 negative human SW480 cells assessed as growth inhibition by CellTiter-96 AQueous assay. It is filed as functional, cell-based.
A short description of test [15]: Cytotoxicity against COX-2 positive human HCA-7 cells transfected with CD44v6shRNA assessed as growth inhibition after 48 hrs by MTT assay. As to conditions: HCA-7, 48 h. The format is functional, cell-based.
Test [16] in a line: Cytotoxicity against COX-2 positive mouse APC10.1 cells transfected with CD44v6shRNA overexpressing HAS-2 assessed as growth inhibition after 48 hrs by MTT assay. It is filed as functional, cell-based.
For test [17], the system named is HCA-7. As to the kind of experiment: Cytotoxicity against human HCA-7 cells expressing COX-2, 5-LOX, CD44v6 assessed as growth inhibition after 24 hrs by MTT assay. The format is functional, cell-based. The essentials:
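HCA7 and HIEC6 cells were exposed to a range of test concentrations for 24 h. Cytotoxicity was read by MTT assay and expressed as percent growth inhibition, with untreated cells set to 0% inhibition.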

The subject of test [18] is HCA-7. Kind of test: Inhibition of hyaluronan-induced CD44v6 in human HCA-7 cells transfected with Has2cDNA assessed as downregulation of 5-LOX protein expression at 50 uM after 24 hrs by Western blotting analysis. It is filed as cell-based. The essentials: as §2
Test [19] relates to HCA-7. Kind of test: Inhibition of hyaluronan-induced CD44v6 in human HCA-7 cells transfected with Has2cDNA assessed as downregulation of COX-2 protein expression at 50 uM after 24 hrs by Western blotting analysis. The format is cell-based. The essentials:
as §2

For test [20], the system named is HCA-7. Kind of test: Inhibition of hyaluronan-induced CD44v6 in human HCA-7 cells transfected with Has2cDNA assessed as downregulation of COX-1 protein expression at 50 uM after 24 hrs by Western blotting analysis. It is filed as cell-based. The essentials:
as §2

Activity calls are given as the source filed them. No cut-off for these calls is given here.

`CC(C)(C)c1cc(/C=N/NC(=O)c2ccccc2)c(O)c(C(C)(C)C)c1`: the 50% inhibitory concentration (IC50) (commonly the point on the concentration scale where inhibition reaches its midpoint) was determined as 4.3 µM in [1]; 25.5 µM in [2]; 6.49 µM in test [5]; 5.88 µM in [6]; 11.9 µM in test [7]; 850 nM in the test with HT-29 [13]. The IC50 in the test on HT-29 [14] came to 5.7 µM; with SW480, 35.7 µM; in test [15] it was 560 nM; in [16], 1800 nM. In addition, the outcome (in test [3]; in the test with HCA-7 [9]; in the test with HCA-7 [10]; with HCA-7 [12]) was Active. Also, the “Ratio IC50” value in [4] worked out at 7.7; with HT-29 [8], 6.7; in test [11], 6.1.

On to `CC(C)(C)c1cc(C=O)c(O)c(C(C)(C)C)c1`, for which the “growth inhibition (GI)” value with HCA-7 [17] is “Active”.

As to `CC(C)(C)c1cc(/C=N/NC(=O)c2cccnc2)c(O)c(C(C)(C)C)c1`, the IC50 was 3.5 µM in test [1]; above 300 µM in [2]; 8.8 µM in test [5]; 5.55 µM in test [6]; 13.8 µM in test [7]; 350 nM with HT-29 [13]. Moreover, the IC50 in the test on HT-29 [14] was found to be 4.3 µM; in the test with SW480, 37 µM; in test [15], 260 nM; in [16], 1900 nM. In addition, the result (in test [3]; with HCA-7 [9]; in the test on HCA-7 [10]; in the test on HCA-7 [12]) was Active. The “Ratio IC50” value in [4] was found to be 14; with HT-29 [8], 12; in [11], 7.2.

For `CC(C)(C)c1cc(/C=N/NC(=O)c2ccncc2)c(O)c(C(C)(C)C)c1`, the IC50 in test [1] was 6.4 µM; in test [2], above 300 µM; in test [5], 7.11 µM; in test [6], 6.25 µM; in test [7] it was 18.2 µM; with HT-29 [13] it was 710 nM. Further, the IC50 in the test on HT-29 [14] was 5.8 µM; in the test on SW480, 33.7 µM; in test [15], 760 nM; in [16] it was 3000 nM. Further, the result (in test [3]; in the test on HCA-7 [9]; in the test on HCA-7 [10]; with HCA-7 [12]) was Active. Further, the “Ratio IC50” value came to 8.4 in [4], 8 with HT-29 [8] and 6.1 in test [11].

As for `CC1(C)Cc2c(-c3ccccc3)c(-c3ccc(Cl)cc3)c(CC(=O)O)n2C1` [LICOFELONE], the IC50 in [1] came out at 60.9 µM; in test [2], 0.8 µM; in [7], 70.6 µM; in the test on HT-29 [13], 21100 nM; with HT-29 [14] it was 67 µM; in the test with SW480 it was 68 µM. Moreover, the values for the IC50 in [15] and in test [16] were 18500 nM and 23000 nM, respectively. Besides, the result in the test on HCA-7 [18], in the test on HCA-7 [19] and in the test with HCA-7 [20] was Active.

For the compound `Cc1ccc(-c2cc(C(F)(F)F)nn2-c2ccc(S(N)(=O)=O)cc2)cc1` [CELECOXIB], the concentration for half-maximal inhibition (IC50) was 4.9 µM in test [1]; 13.4 µM in test [7]; 700 nM in the test with HT-29 [13]; 5.7 µM in the test on HT-29 [14]; 6.9 µM in the test on SW480; 750 nM in test [15]. For the same compound, the IC50 in [16] came to 1300 nM. Also, the result with HCA-7 [9], in the test with HCA-7 [10] and with HCA-7 [12] was Active.

For the compound `NNC(=O)c1ccccc1O`, in the test with HCA-7 [17], the “growth inhibition (GI)” value was “Active”.

The values above are taken from ChEMBL document CHEMBL3098067, “Novel di-tertiary-butyl phenylhydrazones as dual cyclooxygenase-2/5-lipoxygenase inhibitors: synthesis, COX/LOX inhibition, molecular modeling, and insights into their cytotoxicities” (Bioorg Med Chem Lett, 2014).
